{"source": "paper PMC3517082", "about": "(Molecular nutrition & food research, 2011)", "key": {"TrxR [1]": {"tested_on": "TrxR", "settings": "50 μM 4-HNE for 6 hr, HeLa cells; cited from earlier work"}, "TrxR [2]": {"tested_on": "TrxR", "experiment": "TrxR specific activity in normal human bronchial epithelial cells", "format": "cell-based", "settings": "BEAS-2B cells, 2.5 μM acrolein, 30 min", "in_short": "(§1)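 BEAS-2B normal human bronchial epithelial cells exposed to acrolein for 30 min, with vehicle-alone cultures as controls. Specific activity of TrxR, glutathione reductase (GSSG-R) and GAPDH determined by enzymatic assay. Significance (P < 0.01) judged against vehicle-treated cells.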"}, "[3]": {"target": "glutathione reductase (GSSG-R) (Homo sapiens, UniProt P00390)", "sequence (P00390 44-522)": "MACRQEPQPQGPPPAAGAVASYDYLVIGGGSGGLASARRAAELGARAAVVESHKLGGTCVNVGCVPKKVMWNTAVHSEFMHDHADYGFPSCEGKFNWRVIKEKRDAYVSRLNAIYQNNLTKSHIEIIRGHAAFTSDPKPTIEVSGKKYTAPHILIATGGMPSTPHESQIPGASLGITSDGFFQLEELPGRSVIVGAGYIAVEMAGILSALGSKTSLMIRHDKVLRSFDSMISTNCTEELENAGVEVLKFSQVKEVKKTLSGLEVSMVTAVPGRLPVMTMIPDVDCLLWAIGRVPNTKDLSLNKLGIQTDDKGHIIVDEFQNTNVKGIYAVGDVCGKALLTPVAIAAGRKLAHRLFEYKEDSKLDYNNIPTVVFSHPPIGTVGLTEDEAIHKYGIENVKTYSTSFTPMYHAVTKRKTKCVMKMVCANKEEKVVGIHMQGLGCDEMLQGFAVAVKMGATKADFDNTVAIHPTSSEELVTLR", "experiment": "Glutathione reductase specific activity in BEAS-2B cells", "format": "cell-based", "settings": "bronchial cells (BEAS-2B), 30 min", "in_short": "as §1"}, "[4]": {"target": "glyceraldehyde-3-phosphate dehydrogenase (GAPDH) (Homo sapiens, UniProt P04406)", "sequence (P04406 whole entry)": "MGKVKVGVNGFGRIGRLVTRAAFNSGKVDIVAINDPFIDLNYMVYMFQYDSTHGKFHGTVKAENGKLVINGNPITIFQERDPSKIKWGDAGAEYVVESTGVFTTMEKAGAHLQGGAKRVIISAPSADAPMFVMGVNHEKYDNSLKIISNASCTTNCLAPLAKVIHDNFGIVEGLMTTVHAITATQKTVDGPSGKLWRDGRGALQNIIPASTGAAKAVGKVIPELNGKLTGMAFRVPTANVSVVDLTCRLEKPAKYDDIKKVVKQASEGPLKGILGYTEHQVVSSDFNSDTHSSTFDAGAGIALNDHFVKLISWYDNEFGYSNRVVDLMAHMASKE", "experiment": "GAPDH specific activity in BEAS-2B cells", "format": "cell-based", "settings": "30 min acrolein", "in_short": "as §1"}, "GSH [5]": {"tested_on": "GSH", "experiment": "GSH levels in human endothelial cells", "format": "cell-based", "settings": "HMEC-1 cells, acrolein 30 min, recovery 1 or 2 h"}, "ASK1 bound to Trx1": {"target": "ASK1 bound to Trx1 (Homo sapiens, UniProt P10599)", "sequence (P10599 2-105 limits assumed)": "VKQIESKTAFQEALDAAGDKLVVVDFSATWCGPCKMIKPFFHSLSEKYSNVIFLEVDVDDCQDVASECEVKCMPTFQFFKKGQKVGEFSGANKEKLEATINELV", "experiment": "Immunoprecipitation of ASK1 bound to Trx1 in HMEC-1 cells", "format": "cell-based", "settings": "acrolein 30 min"}, "p38": {"tested_on": "p38", "experiment": "p38 phosphorylation western blot in HMEC-1 cells", "format": "cell-based, human", "in_short": "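HMEC-1 cells treated with acrolein, with anisomycin (200 ng/ml) as a known activator and untreated cells as controls. Western blots probed with anti-phospho-p38 (Thr180/Tyr182) and anti-p38α for total p38α. 3–5 independent treatments per condition, compared against untreated control.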"}, "JNK": {"tested_on": "JNK", "experiment": "JNK phosphorylation western blot in HMEC-1 cells", "format": "cell-based, human", "in_short": "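HMEC-1 endothelial cells given acrolein; anisomycin at 200 ng/ml served as positive activator, and untreated cells as reference. Immunoblots probed for phospho-JNK (Thr183/Tyr185) and with anti-pan-JNK for total JNK. n = 3–5 independent treatments for each condition.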"}, "TrxR [6]": {"tested_on": "TrxR", "settings": "A549 cells, cited from earlier work"}, "TrxR [7]": {"tested_on": "TrxR", "settings": "25 μM acrolein for 30 min, human umbilical vein endothelial cells; cited from earlier work"}, "TrxR [8]": {"tested_on": "TrxR", "settings": "BEAS-2B cells, cited from earlier work"}, "Purified TrxR": {"tested_on": "Purified TrxR", "settings": "1 μM acrolein; cited from earlier work"}, "glutathione reductase": {"tested_on": "glutathione reductase", "settings": "25 μM acrolein, 30 min, human umbilical vein endothelial cells; cited from earlier work"}, "glutathione peroxidase": {"tested_on": "glutathione peroxidase", "settings": "25 μM acrolein, 30 min, human umbilical vein endothelial cells; cited from earlier work"}, "superoxide dismutase": {"tested_on": "superoxide dismutase", "settings": "25 μM acrolein, 30 min, human umbilical vein endothelial cells; cited from earlier work"}, "catalase": {"tested_on": "catalase", "settings": "25 μM acrolein, 30 min, human umbilical vein endothelial cells; cited from earlier work"}, "Human endothelial cells": {"tested_on": "Human endothelial cells", "settings": "30 min; cited from earlier work"}, "[9]": {"settings": "depending on the cell type; cited from earlier work"}, "Trx": {"tested_on": "Trx", "settings": "cited from earlier work"}, "Trx1": {"tested_on": "Trx1", "settings": "cited from earlier work"}, "Trx2": {"tested_on": "Trx2", "settings": "cited from earlier work"}, "Prx1": {"tested_on": "Prx1", "settings": "acrolein-treated human bronchial cells; cited from earlier work"}, "Prx3": {"tested_on": "Prx3", "settings": "acrolein-treated human bronchial cells; cited from earlier work"}, "AP-1": {"tested_on": "AP-1", "settings": "A549 cells, reporter construct; cited from earlier work"}, "NF-κB [10]": {"tested_on": "NF-κB", "settings": "A549 cells; cited from earlier work"}, "NF-κB [11]": {"tested_on": "NF-κB", "settings": "bovine endothelial cells; cited from earlier work"}, "NF-κB [12]": {"tested_on": "NF-κB", "settings": "cited from earlier work"}, "[13]": {"tested_on": "human endothelial HMEC-1 cells", "experiment": "Protection of human endothelial cells from acrolein toxicity / cell death", "format": "cell-based"}, "[14]": {"settings": "cited from earlier work"}, "GSH [15]": {"tested_on": "GSH", "settings": "human endothelial cells, pretreatment; cited from earlier work"}, "[16]": {"tested_on": "human endothelial HMEC-1 cells", "settings": "12.5 μM acrolein; cited from earlier work"}, "[17]": {"settings": "5 μM acrolein, human endothelial and bronchial epithelial cells"}, "[18]": {"settings": "human endothelial cells, limited experiments"}}, "note": "Entries after “also recorded” stand apart in the source; their conditions may differ. Like-named read-outs stand apart in the source and are kept apart here.", "data": [{"smiles": "CCCCCC(O)/C=C/C=O", "note": "(stereo not drawn) [4-HNE, 4-hydroxynonenal]", "values": [{"measurement": "inhibition of TrxR activity", "setting": "TrxR [1]", "value": "ca. 60%"}]}, {"smiles": "C=CC=O", "note": "[acrolein, Prop-2-enal]", "values": [{"measurement": "effect on TrxR activity (Fig. 2)", "setting": "TrxR [2]", "value": "markedly inhibits"}, {"measurement": "inhibition of glutathione reductase activity (Fig. 2)", "setting": "[3]; 12.5 μM acrolein", "value": "ca. 40%"}, {"measurement": "effect on glutathione reductase activity (Fig. 2)", "setting": "[3]; 2.5 or 5 μM acrolein", "value": "not inhibited"}, {"measurement": "effect on cellular activity of glyceraldehyde phosphate dehydrogenase (Fig. 2)", "setting": "[4]", "value": "not significantly affected"}, {"measurement": "recovery of GSH levels once acrolein is removed (Fig. 3)", "setting": "GSH [5]", "value": "recover quickly"}, {"measurement": "ASK1 bound to Trx1 (IP, Fig. 4)", "setting": "ASK1 bound to Trx1", "value": "causes dissociation of ASK1 from Trx1"}, {"measurement": "phosphorylation of p38 (Fig. 5)", "setting": "p38", "value": "causes phosphorylation of p38"}, {"measurement": "phosphorylation of JNK (Fig. 6)", "setting": "JNK", "value": "causes phosphorylation of JNK"}, {"measurement": "inhibition of TrxR activity", "setting": "TrxR [6]; 50-75 μM acrolein for 30 min", "value": "ca. 65%"}, {"measurement": "TrxR activity recovered after acrolein removal", "setting": "TrxR [6]; 2-4 hr after acrolein removal", "value": "70-100%"}, {"measurement": "inhibition of TrxR activity", "setting": "TrxR [7]", "value": 88, "unit": "%"}, {"measurement": "effect on TrxR activity at 1 μM", "setting": "TrxR [8]; 1 μM acrolein", "value": "significant inhibition"}, {"measurement": "recovery of TrxR activity after acrolein removal", "setting": "TrxR [8]; 4 hr after acrolein removal", "value": "does not recover"}, {"measurement": "acrolein concentration that strongly inhibits TrxR activity", "setting": "TrxR [8]", "value": "≥ 2.5", "unit": "µM"}, {"measurement": "irreversible inhibition of purified TrxR", "setting": "Purified TrxR", "value": 80, "unit": "%"}, {"measurement": "effect on glutathione reductase", "setting": "glutathione reductase", "value": "not inhibited; also recorded: unaffected"}, {"measurement": "effect on glutathione peroxidase", "setting": "glutathione peroxidase", "value": "not inhibited; also recorded: unaffected"}, {"measurement": "effect on superoxide dismutase", "setting": "superoxide dismutase", "value": "not inhibited; also recorded: unaffected"}, {"measurement": "effect on catalase", "setting": "catalase", "value": "not inhibited"}, {"measurement": "cytotoxic concentration", "setting": "Human endothelial cells", "value": "≥ 5", "unit": "µM"}, {"measurement": "toxicity relative to formaldehyde", "setting": "[9]", "value": "10-200 times"}, {"measurement": "concentration for maximal inhibition of Trx activity", "setting": "Trx; A549 cancer cells", "value": "≥ 15", "unit": "µM"}, {"measurement": "recovery of Trx activity after acrolein removal", "setting": "Trx; A549 cells, 4 hr after acrolein removed", "value": "partial recovery"}, {"measurement": "effect on reduced form of Trx1 (redox blot)", "setting": "Trx1; [17]", "value": "eliminate the reduced forms"}, {"measurement": "recovery of Trx1 redox state after acrolein removal", "setting": "Trx1; human endothelial cells, 4-hr acrolein-free period", "value": "modest recovery"}, {"measurement": "effect on reduced form of Trx2 (redox blot)", "setting": "Trx2; [17]", "value": "eliminate the reduced forms"}, {"measurement": "redox recovery of Trx2 after acrolein removal", "setting": "Trx2; [18]", "value": "not observed"}, {"measurement": "oxidation of Prx1 to dimers", "setting": "Prx1", "value": "near complete oxidation"}, {"measurement": "oxidation of Prx3 to dimers", "setting": "Prx3", "value": "near complete oxidation"}, {"measurement": "effect on AP-1 DNA binding and activity", "setting": "AP-1", "value": "decreases AP-1 binding to DNA and AP-1 activity"}, {"measurement": "effect on NF-κB binding and activity", "setting": "NF-κB [10]", "value": "blocks both the binding and activity of NF-κB"}, {"measurement": "effect on NF-κB DNA binding", "setting": "NF-κB [11]", "value": "blocks NF-κB DNA binding"}]}, {"smiles": "O=C/C=C/c1ccccc1", "note": "[Cinnamaldehyde]", "values": [{"measurement": "effect on NF-κB activity", "setting": "NF-κB [12]", "value": "blocks NF-κB activity"}]}, {"smiles": "Oc1c2ccccc2c2c3c(cccc13)N=N2", "note": "[SP600125]", "values": [{"measurement": "effect on cell death by itself", "setting": "[13]; human endothelial HMEC-1 cells, inhibitor alone", "value": "increases cell death"}]}, {"smiles": "N[C@@H](CCC(=O)N[C@@H](CS)C(=O)NCC(=O)O)C(=O)O", "note": "[GSH, reduced glutathione]", "values": [{"measurement": "pKa of thiol", "setting": "[14]", "value": 8.8}]}, {"smiles": "CCOC(=O)CNC(=O)[C@H](CS)NC(=O)CC[C@H](N)C(=O)O", "note": "[GSH-monoethyl ester]", "values": [{"measurement": "increase in GSH levels", "setting": "GSH [15]", "value": 64, "unit": "%"}, {"measurement": "protection of cells from acrolein", "setting": "[16]", "value": "only a minor protection"}]}, {"smiles": "C[S+]([O-])c1ccc(-c2nc(-c3ccncc3)c(-c3ccc(F)cc3)[nH]2)cc1", "note": "(stereo not drawn) [SB203580]", "values": [{"measurement": "protection from acrolein toxicity (Fig. 7)", "setting": "[13]; HMEC-1 cells, SB203580 10 μM 2 hr pretreatment, 5 and 12.5 μM acrolein 30 min, 14 hr in fresh medium", "value": "decreases acrolein toxicity; also recorded: protects"}]}, {"smiles": "CC(=O)N[C@@H](CS)C(=O)O", "note": "[NAC, N-acetylcysteine, reference compound]", "values": [{"measurement": "protection of Trx1 redox state from acrolein", "setting": "Trx1; human endothelial cells, 2 hr pretreatment", "value": "partially protects"}, {"measurement": "protection of Trx2 from acrolein", "setting": "Trx2; [18]", "value": "did not protect"}, {"measurement": "increase in GSH levels", "setting": "GSH [15]", "value": 31, "unit": "%"}]}]}
